ChEMBL document CHEMBL1151859, “Structure-activity relationship studies of a novel series of anthrax lethal factor inhibitors” (Bioorg Med Chem, 2009)
pEC50, pIC50, pKi: −log10 of the molar value. Calls of active or inactive are those of the source. The calls are words filed in the database; no cut-off is given here.

Assays:
HeLa = assay: Protection against anthrax protective antigen-38/LF-induced cell death in human HeLa cells assessed as MEK1 cleavage at 30 uM treated 90 mins after PA38/LA challenge immunoblotting assay; type: functional, cell-based
Lethal factor = molecular target: T1, Lethal factor (Bacillus anthracis, UniProt P15917); assay: Inhibition of Bacillus anthracis lethal factor assessed as cleavage of MAPKK by fluorescence peptide cleavage assay
T1 sequence (P15917 whole entry): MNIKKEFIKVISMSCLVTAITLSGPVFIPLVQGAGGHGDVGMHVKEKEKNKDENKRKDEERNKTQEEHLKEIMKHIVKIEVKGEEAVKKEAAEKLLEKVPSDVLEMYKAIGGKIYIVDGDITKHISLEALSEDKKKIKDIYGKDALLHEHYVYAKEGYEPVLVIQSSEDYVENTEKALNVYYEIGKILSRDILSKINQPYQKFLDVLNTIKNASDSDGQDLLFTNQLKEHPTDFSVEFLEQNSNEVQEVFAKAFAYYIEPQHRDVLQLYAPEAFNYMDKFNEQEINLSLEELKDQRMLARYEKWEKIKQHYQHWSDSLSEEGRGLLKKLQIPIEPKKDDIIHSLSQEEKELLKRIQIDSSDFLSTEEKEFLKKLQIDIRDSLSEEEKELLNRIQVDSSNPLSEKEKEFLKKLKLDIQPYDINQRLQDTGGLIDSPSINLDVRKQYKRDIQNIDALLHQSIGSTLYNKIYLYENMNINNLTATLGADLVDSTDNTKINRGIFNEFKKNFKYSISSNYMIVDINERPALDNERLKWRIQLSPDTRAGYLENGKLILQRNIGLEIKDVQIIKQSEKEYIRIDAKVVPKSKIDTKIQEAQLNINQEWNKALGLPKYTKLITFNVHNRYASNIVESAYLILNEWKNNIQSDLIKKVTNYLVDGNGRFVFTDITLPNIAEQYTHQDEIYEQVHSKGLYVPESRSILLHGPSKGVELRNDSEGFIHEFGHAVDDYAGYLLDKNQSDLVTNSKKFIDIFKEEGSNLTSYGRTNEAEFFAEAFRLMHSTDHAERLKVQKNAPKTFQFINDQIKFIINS

[1] = Chemical stability of the compound; type: physicochemical
RAW264.7 = assay: Protection against anthrax protective antigen-38/LF-induced cell death in mouse RAW264.7 cells pretreated for 2 hrs followed by PA38/LA challenge assessed as cell viability measured after 4 hrs by ATPlite assay; type: functional, cell-based
[2] = molecular target: Matrix metalloproteinase-9 (Homo sapiens) (UniProt P14780); assay: Inhibition of human MMP9 up to 100 uM by fluorescence peptide cleavage assay
In short: (§1)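 Pro-MMP-2 or pro-MMP-9 activated with 1 mM APMA (20 min or 2 h, respectively), then used at 10 μg/mL with 5-FAM/QXL520 peptide substrate in kit assay buffer.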

[3] = molecular target: 72 kDa type IV collagenase (Homo sapiens) (UniProt P08253); assay: Inhibition of human MMP2 up to 100 uM by fluorescence peptide cleavage assay; in short: as §1
[4] = Solubility at 500 uM; type: physicochemical

Chain of Matrix metalloproteinase-9 (Homo sapiens) (P14780 whole entry): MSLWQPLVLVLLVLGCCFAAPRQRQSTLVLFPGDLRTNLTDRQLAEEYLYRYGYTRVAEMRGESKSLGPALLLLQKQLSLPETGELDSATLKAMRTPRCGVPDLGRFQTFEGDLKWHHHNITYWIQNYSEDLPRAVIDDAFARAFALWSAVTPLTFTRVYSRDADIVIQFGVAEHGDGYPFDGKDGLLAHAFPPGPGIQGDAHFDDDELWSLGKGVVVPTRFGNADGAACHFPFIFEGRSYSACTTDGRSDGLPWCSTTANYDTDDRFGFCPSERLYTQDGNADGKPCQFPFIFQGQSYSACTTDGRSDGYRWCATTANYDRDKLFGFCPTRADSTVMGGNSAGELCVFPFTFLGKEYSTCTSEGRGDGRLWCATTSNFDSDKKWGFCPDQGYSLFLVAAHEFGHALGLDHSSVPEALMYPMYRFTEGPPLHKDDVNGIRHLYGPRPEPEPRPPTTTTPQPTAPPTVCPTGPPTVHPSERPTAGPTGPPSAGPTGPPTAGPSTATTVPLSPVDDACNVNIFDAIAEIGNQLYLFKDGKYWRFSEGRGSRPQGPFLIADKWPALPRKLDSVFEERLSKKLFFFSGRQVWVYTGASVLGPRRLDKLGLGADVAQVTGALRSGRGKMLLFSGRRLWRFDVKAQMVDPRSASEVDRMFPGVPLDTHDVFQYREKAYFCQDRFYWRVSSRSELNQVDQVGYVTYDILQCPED
Chain of 72 kDa type IV collagenase (Homo sapiens) (P08253 110-660 limits assumed): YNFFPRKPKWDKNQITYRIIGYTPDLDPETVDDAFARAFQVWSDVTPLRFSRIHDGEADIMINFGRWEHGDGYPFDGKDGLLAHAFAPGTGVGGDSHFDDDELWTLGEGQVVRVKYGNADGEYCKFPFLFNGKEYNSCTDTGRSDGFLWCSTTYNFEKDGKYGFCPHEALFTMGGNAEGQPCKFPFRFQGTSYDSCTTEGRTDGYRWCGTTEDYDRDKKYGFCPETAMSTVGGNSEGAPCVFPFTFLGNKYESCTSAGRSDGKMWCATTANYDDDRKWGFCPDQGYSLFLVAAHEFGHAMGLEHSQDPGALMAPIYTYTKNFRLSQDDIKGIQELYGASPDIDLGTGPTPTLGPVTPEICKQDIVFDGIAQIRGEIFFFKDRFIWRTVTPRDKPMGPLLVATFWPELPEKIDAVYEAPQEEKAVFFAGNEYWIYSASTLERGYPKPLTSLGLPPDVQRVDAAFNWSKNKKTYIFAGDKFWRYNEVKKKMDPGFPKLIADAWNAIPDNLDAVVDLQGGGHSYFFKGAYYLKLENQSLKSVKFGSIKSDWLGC

Row | Compound | pIC50 (Lethal factor) | other results
1 | CC(C)(C)c1ccc(-c2noc(C(=O)NNC(=S)Nc3ccc(C(F)(F)F)cc3)n2)cc1 |  | Activity (HeLa): Active
2 | O=S(=O)(Nc1sccc1-c1nc2ccccc2s1)c1ccc2ncsc2c1 | 5.00 | Stability [1]: 99.9%; pEC50 (RAW264.7): 5.80
3 | Cc1ccc(NS(=O)(=O)c2cccs2)cc1Cl | < 4.00 | Activity [2]: inactive; Activity [3]: inactive
4 | O=S(=O)(Nc1ccccc1)c1cccs1 | < 4.00 | Activity [2]: inactive; Activity [3]: inactive
5 | O=S(=O)(Nc1ccccc1-c1nc2ccccc2s1)c1ccc(-c2ccc(Cl)cc2)cc1 | 4.00 | 
6 | O=S(=O)(Nc1cccs1)c1ccc(-c2ccc(Cl)cc2)cc1 | < 4.30 | Activity [2]: inactive; Activity [3]: inactive
7 | Cc1csc(NS(=O)(=O)c2cccc(-c3ccc(Cl)cc3)c2)c1-c1nc2ccccc2s1 | 4.66 | 
8 | O=S(=O)(Nc1sccc1-c1nc2ccccc2s1)c1ccc2ccccc2c1 | 5.10 | 
9 | O=S(=O)(Nc1sccc1-c1nc2ccccc2s1)c1ccccc1C(F)(F)F | 5.03 | 
10 | CN1CCOc2cc(S(=O)(=O)Nc3sccc3-c3nc4ccccc4s3)ccc21 | 4.64 | 
11 | O=S(=O)(Nc1sccc1-c1nc2ccccc2s1)c1ccc(F)c(Cl)c1 | 4.89 | 
12 | Cc1csc(NS(=O)(=O)c2ccc(F)c(Cl)c2)c1-c1nc2ccccc2s1 | < 4.00 | 
13 | Cc1csc(NS(=O)(=O)c2ccccc2C(F)(F)F)c1-c1nc2ccccc2s1 | < 4.00 | 
14 | Cc1csc(NS(=O)(=O)c2ccc(F)cc2)c1-c1nc2ccccc2s1 | < 4.00 | 
15 | O=S(=O)(Nc1sccc1-c1nc2ccccc2s1)c1ccccc1 | 4.41 | 
16 | Cc1ccc(S(=O)(=O)Nc2scc(C)c2-c2nc3ccccc3s2)cc1 | < 4.00 | 
17 | Cc1csc(NS(=O)(=O)c2cccc(Cl)c2C)c1-c1nc2ccccc2s1 | 4.00 | 
18 | Cc1csc(NS(=O)(=O)c2cccc(-c3ccccc3)c2)c1-c1nc2ccccc2s1 | 4.72 | 
19 | CC(=O)Nc1ccc(S(=O)(=O)Nc2sccc2-c2nc3ccccc3s2)cc1 | 4.62 | 
20 | CC(C)(C)C(=O)CSC1=NNC(c2ccccc2)S1 (configuration not stated) |  | Activity (HeLa): inactive
21 | N#C/C(=C\c1ccc([N+](=O)[O-])s1)C(=O)c1ccco1 | 4.72 | pKi (Lethal factor): 5.18
22 | O=S(=O)(Nc1sccc1-c1nc2ccccc2s1)c1ccc(Cl)c(C(F)(F)F)c1 | 5.00 | 
23 | Cc1c(S(=O)(=O)Nc2sccc2-c2nc3ccccc3s2)cnn1-c1ccccc1 | < 4.30 | 
24 | Cc1csc(NS(=O)(=O)c2cccc(Cl)c2F)c1-c1nc2ccccc2s1 | 4.00 | 
25 | Cc1csc(N(S(=O)(=O)c2ccc(OC(F)(F)F)cc2)S(=O)(=O)c2ccc(OC(F)(F)F)cc2)c1-c1nc2ccccc2s1 | < 4.00 | 

Row | Compound | pIC50 (Lethal factor) | other results
26 | COc1ccc(-c2ccc(S(=O)(=O)Nc3nc4ccccc4s3)cc2)cc1 | < 4.30 | 
27 | O=S(=O)(Nc1sccc1-c1nc2ccccc2s1)c1cccc(Cl)c1F | 4.52 | 
28 | Cc1c(S(=O)(=O)Nc2sccc2-c2nc3ccccc3s2)sc2ccccc12 | 5.00 | 
29 | CCOC(=O)CCc1c(CC(=O)OCC)c[nH]c1/C=N/O |  | Activity (HeLa): inactive
30 | O=S(=O)(Nc1sccc1-c1nc2ccccc2s1)c1ccc(-n2cccn2)cc1 | 5.10 | 
31 | Cc1ccc(S(=O)(=O)Nc2cccs2)cc1Cl | < 4.30 | Activity [2]: inactive; Activity [3]: inactive
32 | O=S(=O)(Nc1sccc1-c1nc2ccccc2s1)c1ccco1 | < 4.30 | 
33 | Cc1cc(S(=O)(=O)N[C@H](C(=O)NO)C2CCOCC2)ccc1F |  | Activity (HeLa): Active
34 | COc1ccc(S(=O)(=O)Nc2sccc2-c2nc3ccccc3s2)cc1 | 4.74 | 
35 | COc1ccc(S(=O)(=O)Nc2scc(C)c2-c2nc3ccccc3s2)cc1OC | 4.47 | 
36 | Cc1csc(N(S(=O)(=O)c2ccc(F)cc2)S(=O)(=O)c2ccc(F)cc2)c1-c1nc2ccccc2s1 | < 4.00 | 
37 | Cc1ccc(-c2ccc(S(=O)(=O)Nc3sccc3-c3nc4ccccc4s3)cc2)cc1 | 4.55 | 
38 | O=S(=O)(Nc1sccc1-c1nc2ccccc2s1)c1cccc(C(F)(F)F)c1 | 4.80 | 
39 | Cc1csc(NS(=O)(=O)c2ccc(Cl)c(C(F)(F)F)c2)c1-c1nc2ccccc2s1 | 4.96 | 
40 | O=S(=O)(Nc1sccc1-c1nc2ccccc2s1)c1ccc(Br)c(Cl)c1 | 5.35 | 
41 | O=S(=O)(Nc1sccc1-c1nc2ccccc2s1)c1ccc(-c2ccc(C(F)(F)F)cc2)cc1 | 5.10 | 
42 | O=S(=O)(Nc1sccc1-c1nc2ccccc2s1)c1ccc(-c2ccno2)s1 | 4.72 | 
43 | O=S(=O)(Nc1sccc1-c1nc2ccccc2s1)c1ccc(Cl)cc1F | 4.74 | 
44 | Nc1sccc1-c1nc2ccccc2s1 | < 4.00 | 
45 | Cc1csc(NS(=O)(=O)c2ccc(Cl)cc2F)c1-c1nc2ccccc2s1 | 4.72 | 
46 | Cc1cc(S(=O)(=O)Nc2scc(C)c2-c2nc3ccccc3s2)ccc1F | 4.77 | 
47 | Cc1csc(NS(=O)(=O)c2ccc([N+](=O)[O-])cc2)c1-c1nc2ccccc2s1 | 4.96 | solubility [4]: Insoluble; Stability [1]: 99%
48 | Cc1csc(NS(=O)(=O)c2cc(Cl)c(Cl)cc2Cl)c1-c1nc2ccccc2s1 | 4.82 | 
49 | COc1ccc(-c2ccc(S(=O)(=O)Nc3sccc3-c3nc4ccccc4s3)cc2)cc1OC | 5.05 | 
50 | O=S(=O)(Nc1cccc(C(F)(F)F)c1)c1cccs1 | < 4.00 | Activity [2]: inactive; Activity [3]: inactive

Row | Compound | pIC50 (Lethal factor) | other results
51 | Cc1csc(NS(=O)(=O)c2cccc(C(F)(F)F)c2)c1-c1nc2ccccc2s1 | 5.03 | 
52 | COc1ccc(-c2ccc(S(=O)(=O)Nc3sccc3-c3nc4ccccc4s3)cc2Cl)cc1 | 5.52 | 
53 | Cc1csc(NS(=O)(=O)c2ccc(OC(F)(F)F)cc2)c1-c1nc2ccccc2s1 | 4.74 | 
54 | O=S(=O)(Nc1sccc1-c1nc2ccccc2s1)c1ccc(-c2ccc(Cl)cc2)cc1 | 5.52 | solubility [4]: Insoluble; pKi (Lethal factor): 5.77; pEC50 (RAW264.7): 6.60
55 | Cc1csc(N(S(=O)(=O)c2cccc(C(F)(F)F)c2)S(=O)(=O)c2cccc(C(F)(F)F)c2)c1-c1nc2ccccc2s1 | < 4.00 | 
56 | Cc1csc(NS(=O)(=O)c2cccc(Cl)c2)c1-c1nc2ccccc2s1 | < 4.00 | 
57 | CC(C)(C)c1ccc(S(=O)(=O)Nc2sccc2-c2nc3ccccc3s2)cc1 | 4.89 | 
58 | O=S(=O)(Nc1sccc1-c1nc2ccccc2s1)c1ccc(OC(F)(F)F)cc1 | 5.02 | 
59 | Cc1csc(NS(=O)(=O)c2cccc(OC(F)(F)F)c2)c1-c1nc2ccccc2s1 | 4.96 | 
60 | Cc1ccc(S(=O)(=O)Nc2sccc2-c2nc3ccccc3s2)cc1 | 4.89 | 
61 | O=S(=O)(Nc1sccc1-c1nc2ccccc2s1)c1cccc(-c2ccccc2)c1 | 4.89 | 
62 | Cc1csc(NS(=O)(=O)c2ccccc2)c1-c1nc2ccccc2s1 | < 4.00 | 
63 | Cc1ccc(NS(=O)(=O)c2cccs2)cc1C(F)(F)F | < 4.00 | Activity [2]: inactive; Activity [3]: inactive
64 | O=S(=O)(NCCc1nc2ccccc2s1)c1ccc(-c2ccc(Cl)cc2)cc1 | < 4.30 | 
65 | O=S(=O)(Nc1oncc1-c1nc2ccccc2s1)c1ccc(-c2ccc(Cl)cc2)cc1 | < 4.00 | 
66 | O=S(=O)(Nc1sccc1-c1nc2ccccc2s1)c1ccc(-c2cnco2)cc1 | 4.89 | 
67 | COc1ccc(-c2ccc(S(=O)(=O)Nc3cccs3)cc2)cc1 | < 4.30 | Activity [2]: inactive; Activity [3]: inactive
68 | O=S(=O)(Nc1sccc1-c1nc2ccccc2s1)c1ccc(-c2ccc(Cl)c(Cl)c2)cc1 | 5.14 | 
69 | Cc1csc(NS(=O)(=O)c2ccc(-c3ccc(Cl)cc3)cc2)c1-c1nc2ccccc2s1 | 4.92 | 
70 | O=S(=O)(Nc1sccc1-c1nc2ccccc2s1)c1ccc(Oc2ccccc2Cl)cc1 | 5.05 | 
71 | Cc1ccc(S(=O)(=O)Nc2scc(C)c2-c2nc3ccccc3s2)cc1[N+](=O)[O-] | 4.32 | 
72 | Cc1cc(S(=O)(=O)Nc2sccc2-c2nc3ccccc3s2)ccc1F | 4.92 | 
73 | CS(=O)(=O)CS(=O)(=O)Nc1sccc1-c1nc2ccccc2s1 | 4.72 | 
74 | COc1ccccc1Oc1ccc(S(=O)(=O)Nc2sccc2-c2nc3ccccc3s2)cc1 | < 4.30 | 
75 | Cc1ccc(S(=O)(=O)Nc2sccc2-c2nc3ccccc3s2)cc1[N+](=O)[O-] | 5.00 | 
